Source: ChEMBL document CHEMBL4024751, “Hit-to-Lead Optimization and Discovery of 5-((5-([1,1'-Biphenyl]-4-yl)-6-chloro-1H-benzo[d]imidazol-2-yl)oxy)-2-methylbenzoic Acid (MK-3903): A Novel Class of Benzimidazole-Based Activators of AMP-Activated Protein Kinase” (J Med Chem, 2017)

How the values were obtained:
[1] = Oral bioavailability in Sprague-Dawley rat at 4 mg/kg administered through gavage by LC-MS/MS analysis; format: ADME, organism-based; conditions: in vivo
In short: (§1)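 Single-dose PK given IV and PO. Doses: mice 2/10, rats 1/4, dogs 0.5/1 mg/kg IV/PO. Parameters derived: CLp, Vdss, terminal t1/2, Cmax, tmax, F, and oral AUC normalized to dose.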

[2] = biological target: Cytochrome P450 3A4 (Homo sapiens, UniProt P08684); assay: Time-dependant inhibition of CYP3A4 in human liver microsomes; format: ADME
Chain of Cytochrome P450 3A4 (P08684 whole entry): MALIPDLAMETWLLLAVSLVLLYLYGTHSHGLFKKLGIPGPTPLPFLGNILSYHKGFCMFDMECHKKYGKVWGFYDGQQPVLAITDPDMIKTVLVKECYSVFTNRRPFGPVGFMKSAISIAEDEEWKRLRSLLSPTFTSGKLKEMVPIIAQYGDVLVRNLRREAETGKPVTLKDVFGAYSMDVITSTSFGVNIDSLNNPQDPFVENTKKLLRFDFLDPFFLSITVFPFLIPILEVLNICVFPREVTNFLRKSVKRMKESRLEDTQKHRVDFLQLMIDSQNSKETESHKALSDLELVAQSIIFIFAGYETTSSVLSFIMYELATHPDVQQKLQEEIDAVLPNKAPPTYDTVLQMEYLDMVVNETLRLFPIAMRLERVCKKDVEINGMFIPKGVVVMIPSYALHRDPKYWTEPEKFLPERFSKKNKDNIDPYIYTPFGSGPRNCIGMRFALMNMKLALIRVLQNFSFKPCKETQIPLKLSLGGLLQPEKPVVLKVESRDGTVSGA
In short: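 Time-dependent CYP3A4 inhibition assay in human liver microsomes, contract service.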

[3] = Cmax in Beagle dog at 0.5 mg/kg, iv or 1 mg/kg administered through oral gavage by LC-MS/MS analysis; format: ADME, organism-based, Canis lupus familiaris; conditions: in vivo; in short: as §1
[4] = tested on: Mus musculus; assay: In vivo activation of AMPK in db/+ mouse assessed as decrease in hepatic fatty acid synthesis at 3 mg/kg, po administered via gavage 1 hr or 8 hrs prior to [3]H20 administration measured 2 hrs post dose by liquid scintillation counting method relative to control; format: functional; set-up: scale not given: the % may be the effect or the level left
In short: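 Before dosing, db/+ mice were fed a 64% fructose-enriched diet for 1 week to raise fatty acid synthesis. Single oral doses of 3, 10 or 30 mg/kg were given. Hepatic de novo fatty acid synthesis was measured 2 h and 8 h after dosing and expressed as percent inhibition versus vehicle.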

[5] = biological target: AMPK alpha2/beta1/gamma1 (Homo sapiens) (UniProt P54646+P54619+Q9Y478); assay: Agonist activity at human recombinant phosphorylated AMPK complex 7 alpha2/beta1/gamma1 expressed in baculovirus infected Sf21 cells assessed as phosphorylation of 5-FAM-labeled SAMS substrate at 0.002 to 50 uM preincubated for 30 mins in presence of AMPK activator followed by substrate addition measured after 60 mins relative to AMP
Chain of AMPK alpha2/beta1/gamma1 (Homo sapiens) (P54619 whole entry partner): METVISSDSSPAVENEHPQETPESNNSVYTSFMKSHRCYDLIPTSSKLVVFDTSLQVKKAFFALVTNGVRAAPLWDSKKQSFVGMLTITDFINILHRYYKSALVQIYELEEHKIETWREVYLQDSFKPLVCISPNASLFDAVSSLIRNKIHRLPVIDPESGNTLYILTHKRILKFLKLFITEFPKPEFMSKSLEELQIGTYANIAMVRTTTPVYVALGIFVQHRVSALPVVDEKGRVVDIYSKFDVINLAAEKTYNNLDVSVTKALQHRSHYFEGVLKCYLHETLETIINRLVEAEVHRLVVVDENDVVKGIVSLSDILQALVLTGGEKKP
Chain of AMPK alpha2/beta1/gamma1 (Homo sapiens) (P54646 whole entry): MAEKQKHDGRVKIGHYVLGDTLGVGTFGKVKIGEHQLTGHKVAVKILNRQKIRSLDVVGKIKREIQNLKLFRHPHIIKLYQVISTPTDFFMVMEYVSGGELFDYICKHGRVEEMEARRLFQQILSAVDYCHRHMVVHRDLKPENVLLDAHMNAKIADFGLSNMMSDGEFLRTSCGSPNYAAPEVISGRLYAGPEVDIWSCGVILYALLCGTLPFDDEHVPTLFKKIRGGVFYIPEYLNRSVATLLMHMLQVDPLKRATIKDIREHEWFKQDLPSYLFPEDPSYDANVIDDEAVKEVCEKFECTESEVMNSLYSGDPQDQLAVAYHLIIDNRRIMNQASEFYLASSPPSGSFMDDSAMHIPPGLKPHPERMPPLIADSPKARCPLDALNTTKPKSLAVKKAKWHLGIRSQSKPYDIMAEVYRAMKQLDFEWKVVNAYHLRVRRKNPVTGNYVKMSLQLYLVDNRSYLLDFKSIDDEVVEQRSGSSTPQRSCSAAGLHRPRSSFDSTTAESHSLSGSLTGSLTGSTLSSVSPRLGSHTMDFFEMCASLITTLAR
Chain of AMPK alpha2/beta1/gamma1 (Homo sapiens) (Q9Y478 2-270 partner limits assumed): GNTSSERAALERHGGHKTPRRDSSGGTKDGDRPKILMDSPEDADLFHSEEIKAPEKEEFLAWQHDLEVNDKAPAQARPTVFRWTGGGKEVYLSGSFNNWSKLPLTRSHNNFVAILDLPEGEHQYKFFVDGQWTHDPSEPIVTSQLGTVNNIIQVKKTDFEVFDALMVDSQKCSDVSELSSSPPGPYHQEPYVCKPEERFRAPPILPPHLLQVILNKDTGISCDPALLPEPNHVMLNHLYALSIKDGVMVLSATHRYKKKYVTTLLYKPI
In short: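 Recombinant human pAMPK complexes were titrated at 10 points over about 2 nM to 50 μM. EC50 is the average of at least two experiments. %max is the highest activation seen within that range.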

[6] = Tmax in Sprague-Dawley rat at 1 mg/kg, iv or 4 mg/kg administered through oral gavage by LC-MS/MS analysis; format: ADME, organism-based; conditions: in vivo; in short: as §1

Cc1ccc(Oc2nc3cc(-c4ccc(-c5ccccc5)cc4)c(Cl)cc3[nH]2)cc1C(=O)O
bioavailability [1]: 25%
TDI [2]: Not Active
Cmax [3]: 1100 nM
Activity [4]: 60%
%max [5]: 320%
Tmax [6]: 30 min
